ChEMBL document CHEMBL4346672, “Antimicrobial and KPC/AmpC inhibitory activity of functionalized benzosiloxaboroles” (Eur J Med Chem, 2019)
Values after ≈ are worked out from the molar mass of the structure shown. Active and inactive are the calls of the source. No cut-off for these calls is given here.

Tests used:
[1] = system: Staphylococcus aureus; assay: Antibacterial activity against Staphylococcus aureus ATCC 6538P assessed as diameter of zone inhibition measured after 18 hrs by CLSI disc diffusion method; assay type: functional
Outline: (§1)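 Disc diffusion on Mueller-Hinton II agar. Compounds dissolved in DMSO. Strains stored at -80 °C and subcultured twice on tryptic soy agar before testing. Inhibition zones read after 35 °C, 18 h.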

[2] = system: Serratia marcescens; assay: Antibacterial activity against Serratia marcescens ATCC 13880 measured after 18 hrs by CLSI broth dilution method; assay type: functional; settings: ATCC 13880, 18 h
Outline: (§2)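 Broth MIC in Mueller-Hinton II broth following CLSI, compounds dissolved in DMSO. Strains subcultured twice on tryptic soy agar before testing. Growth read after 35 °C, 18 h.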

[3] = system: Candida tropicalis; assay: Antifungal activity against Candida tropicalis IBA 171 assessed as diameter of zone inhibition incubated for 24 hrs by CLSI disc diffusion method; assay type: functional
Outline: (§3)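 Yeast disc diffusion on Mueller-Hinton agar supplemented with 2% glucose and 0.5 mg/L methylene blue. Compounds in DMSO. Yeasts subcultured on Sabouraud dextrose agar before testing. Zones read after 35 °C, 24 h.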

[4] = system: Pichia kudriavzevii; assay: Antifungal activity against Candida krusei ATCC 6258 assessed as diameter of zone inhibition incubated for 24 hrs by CLSI disc diffusion method; assay type: functional; outline: as §3
[5] = system: Saccharomyces cerevisiae; assay: Antifungal activity against Saccharomyces cerevisiae ATCC 9763 diameter of zone inhibition incubated for 24 hrs by CLSI disc diffusion method; assay type: functional
Outline: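 Disc-diffusion run on Mueller-Hinton II agar with 2% glucose and 0.5 mg/L methylene blue, using compounds in DMSO. Yeast was precultured on Sabouraud dextrose agar (24–48 h, 30 °C). Zones read after 24 h at 35 °C.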

[6] = system: Staphylococcus epidermidis; assay: Antibacterial activity against Staphylococcus epidermidis ATCC 12228 measured after 18 hrs by CLSI broth dilution method; assay type: functional; settings: ATCC 12228, 18 h; outline: as §2
[7] = system: Enterococcus faecalis; assay: Antibacterial activity against Enterococcus faecalis ATCC 29212 assessed as diameter of zone inhibition measured after 18 hrs by CLSI disc diffusion method; assay type: functional; outline: as §1
[8] = system: Escherichia coli; assay: Antibacterial activity against Escherichia coli ATCC 25922 measured after 18 hrs by CLSI broth dilution method; assay type: functional; settings: ATCC 25922, 18 h; outline: as §2
[9] = system: Enterobacter cloacae; assay: Antibacterial activity against Enterobacter cloacae DSM 6234 measured after 18 hrs by CLSI broth dilution method; assay type: functional; settings: DSM 6234, 18 h; outline: as §2
[10] = system: Burkholderia cepacia; assay: Antibacterial activity against Burkholderia cepacia ATCC 25416 measured after 18 hrs by CLSI broth dilution method; assay type: functional; settings: ATCC 25416, 18 h; outline: as §2
[11] = system: Enterobacter cloacae; assay: Antibacterial activity against Enterobacter cloacae DSM 6234 assessed as diameter of zone inhibition measured after 18 hrs by CLSI disc diffusion method; assay type: functional; outline: as §1
[12] = system: Stenotrophomonas maltophilia; assay: Antibacterial activity against Stenotrophomonas maltophilia ATCC 13637 assessed as diameter of zone inhibition measured after 18 hrs by CLSI disc diffusion method; assay type: functional; outline: as §1
[13] = system: Enterobacter cloacae; assay: Antibacterial activity against Enterobacter cloacae DSM 6234 assessed as fold reduction of MIC in presence of efflux pump inhibitor PAbetaN incubated for 18 hrs by broth microdilution method; assay type: functional
Outline: (§4)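 MICs determined with and without PAβN at 50 mg/L in Mueller-Hinton broth containing 1 mM MgSO₄. 2-fold serial dilutions per CLSI. Fold change taken from the paired MICs after 35 °C, 18 h.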

[14] = system: Serratia marcescens; assay: Antibacterial activity against Serratia marcescens ATCC 13880 assessed as fold reduction of MIC in presence of efflux pump inhibitor PAbetaN incubated for 18 hrs by broth microdilution method; assay type: functional; outline: as §4
[15] = system: Pseudomonas aeruginosa; assay: Antibacterial activity against Pseudomonas aeruginosa ATCC 27853 assessed as fold reduction of MIC in presence of efflux pump inhibitor PAbetaN incubated for 18 hrs microdilution method; assay type: functional; outline: as §4
[16] = system: Acinetobacter baumannii; assay: Antibacterial activity against Acinetobacter baumannii ATCC 19606 assessed as fold reduction of MIC in presence of efflux pump inhibitor PAbetaN incubated for 18 hrs by broth microdilution method; assay type: functional; outline: as §4
[17] = system: Klebsiella pneumoniae; settings: ATCC 13883
[18] = system: Staphylococcus aureus; assay: Bactericidal activity against Staphylococcus aureus ATCC 6538P measured after 18 hrs by CLSI broth dilution method; assay type: functional
Outline: (§5)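 Strains stored at -80 °C and subcultured twice on tryptic soy agar before testing. Compounds dissolved in DMSO. […] MBC then determined per CLSI recommendations.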

[19] = system: Staphylococcus epidermidis; assay: Bactericidal activity against Staphylococcus epidermidis ATCC 12228 measured after 18 hrs by CLSI broth dilution method; assay type: functional; settings: ATCC 12228, 18 h; outline: as §5

SMILES	MIC [2]	MIC [6]	MIC [8]	MIC [9]	MIC [10]	diameter of the inhibition zone (DIZ) [1]	diameter of the inhibition zone (DIZ) [3]	diameter of the inhibition zone (DIZ) [4]	diameter of the inhibition zone (DIZ) [5]	diameter of the inhibition zone (DIZ) [7]	diameter of the inhibition zone (DIZ) [11]	diameter of the inhibition zone (DIZ) [12]	fold change (FC) [13]	fold change (FC) [14]	fold change (FC) [15]	fold change (FC) [16]	DIZ [17]	MBC [18]	MBC [19]
C[Si]1(C)OB(O)c2cccc(F)c21	> 400 mg/L	25 mg/L (≈ 128 µM)	400 mg/L (≈ 2040 µM)	> 400 mg/L	> 400 mg/L	25 mm	14 mm	18 mm	45 mm	13 mm	inactive	11 mm	32	4	16	4	inactive	–	–
C[Si]1(C)OB(O)c2ccc(F)cc21	> 400 mg/L	50 mg/L (≈ 255 µM)	400 mg/L (≈ 2040 µM)	> 400 mg/L	> 400 mg/L	29 mm	11 mm	11 mm	46 mm	inactive	inactive	12 mm	32	8	16	4	inactive	400 mg/L (≈ 2040 µM)	–
C[Si]1(C)OB(O)c2cccc(B(O)O)c21	> 400 mg/L	200 mg/L (≈ 901 µM)	> 400 mg/L	> 400 mg/L	> 400 mg/L	11 mm	inactive	inactive	inactive	inactive	inactive	12 mm	8	2	4	2	inactive	–	–

The next lines start with results.

MIC [2]	MIC [6]	MIC [8]	MIC [9]	MIC [10]	SMILES	diameter of the inhibition zone (DIZ) [1]	diameter of the inhibition zone (DIZ) [3]	diameter of the inhibition zone (DIZ) [4]	diameter of the inhibition zone (DIZ) [5]	diameter of the inhibition zone (DIZ) [7]	diameter of the inhibition zone (DIZ) [11]	diameter of the inhibition zone (DIZ) [12]	fold change (FC) [13]	fold change (FC) [14]	fold change (FC) [15]	fold change (FC) [16]	DIZ [17]	MBC [18]	MBC [19]
> 400 mg/L	50 mg/L (≈ 234 µM)	> 400 mg/L	> 400 mg/L	> 400 mg/L	C[Si]1(C)OB(O)c2cc(F)c(F)cc21	34 mm	13 mm	17 mm	57 mm	inactive	inactive	14 mm	32	4	8	8	inactive	–	–
> 400 mg/L	25 mg/L (≈ 118 µM)	400 mg/L (≈ 1880 µM)	> 400 mg/L	> 400 mg/L	C[Si]1(C)OB(O)c2ccc(Cl)cc21	20 mm	15 mm	26 mm	47 mm	17 mm	inactive	19 mm	64	16	32	16	inactive	400 mg/L (≈ 1880 µM)	50 mg/L (≈ 235 µM)
> 200 mg/L	50 mg/L (≈ 281 µM)	> 200 mg/L	> 200 mg/L	200 mg/L (≈ 1120 µM)	C[Si]1(C)OB(O)c2ccccc21	inactive	inactive	inactive	36 mm	inactive	inactive	inactive	4	0	8	4	inactive	–	–
